{
  "source": "PubChem BioAssay AID504325",
  "about": "(Broad Institute, 2011)",
  "note": "Records with an inconclusive call do not appear. Calls of active or inactive are those of the source.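 The calls were made as follows: active = every replicate test active, with falling signal and half-maximal potency at or below ten times the top dose; inconclusive = replicate tests give conflicting calls; inactive = all tests inactive, or signal shifts the wrong way.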",
  "data": [
    {"system": "not listed separately", "assay": "viability loss of control HMLE line – cell-based, dry powder, set 2, counter-screen for breast cancer stem cell project, dose response (AID 504325)", "details": "HMLE_sh_eGFP viability, CellTiter-Glo luminescence, 72 h; at 30 µM (top of the series)", "procedure,_shortened": "(§1)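 Material – HMLE_sh_eGFP control breast epithelial cell line · Input – 2000 cells per well · Buffer or medium – medium without serum · Timing – about 72 h compound exposure at 37 °C · Detection – luminescent ATP detection, CellTiter-Glo diluted 1:3 in PBS · Benchmarks – DMSO-only neutral wells and puromycin positive wells on each plate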", "values": [
      {"smiles": "O=C(C#Cc1ccccc1)NC1=NCCS1", "activity change, negative = cytotoxic": "9.83% (inactive)"},
      {"smiles": "CCNC(=O)/C=C/c1ccc(C(C)C)cc1", "activity change, negative = cytotoxic": "7.1% (inactive)"},
      {"smiles": "Cc1ccccc1NCC(=O)N/N=C/c1ccc[nH]1", "activity change, negative = cytotoxic": "7.91% (inactive)"},
      {"smiles": "O=C(COc1ccc(Cl)cc1Cl)N/N=C/c1ccc[nH]1", "activity change, negative = cytotoxic": "-54.1% (inactive)"},
      {"smiles": "Cc1ccccc1OCC(=O)N/N=C/c1ccc[nH]1", "activity change, negative = cytotoxic": "5.25% (inactive)"},
      {"smiles": "CC(=O)Oc1ccc(/C=C/C(=O)NC2=NCCS2)cc1", "activity change, negative = cytotoxic": "-11.6% (inactive)"},
      {"smiles": "CC(=O)Oc1ccccc1/C=C/C(=O)NC1=NCCS1", "activity change, negative = cytotoxic": "0.09% (inactive)"},
      {"smiles": "O=C(COc1ccc(Cl)cc1Cl)N/N=C/c1cccs1", "activity change, negative = cytotoxic": "13.7% (inactive)"},
      {"smiles": "O=C(CCc1ccccc1)NC1=NCCS1", "activity change, negative = cytotoxic": "4.67% (inactive)"},
      {"smiles": "COc1cc(/C=C/C(=O)NC2=NCCS2)cc(OC)c1OC", "activity change, negative = cytotoxic": "0.088% (inactive)"},
      {"smiles": "COc1ccc(/C=C/C(=O)NC2=NCCS2)cc1OC", "activity change, negative = cytotoxic": "-1.05% (inactive)"},
      {"smiles": "COc1ccc(CCC(=O)N/N=C/c2ccc[nH]2)cc1", "activity change, negative = cytotoxic": "-0.101% (inactive)"},
      {"smiles": "O=Cc1ccc[nH]1", "activity change, negative = cytotoxic": "7.66% (inactive)"},
      {"smiles": "Cn1c(C(=O)NC2=NCCS2)cc2ccccc21", "activity change, negative = cytotoxic": "6.92% (inactive)"},
      {"smiles": "Cc1ccccc1/C=C/C(=O)NC1=NCCS1", "activity change, negative = cytotoxic": "6.57% (inactive)"},
      {"smiles": "CC(C)(C)c1ccc2c(c1)OC(C(=O)NN)CO2", "note": "(configuration not stated)", "activity change, negative = cytotoxic": "15.8% (inactive)"},
      {"smiles": "O=C(COc1ccc(Cl)cc1Cl)N/N=C/c1ccco1", "activity change, negative = cytotoxic": "5.52% (inactive)"},
      {"smiles": "O=C(/C=C/c1ccc(F)cc1)NC1=NCCS1", "activity change, negative = cytotoxic": "-0.331% (inactive)"},
      {"smiles": "O=C(O)c1ccc(COc2ccccc2)o1", "activity change, negative = cytotoxic": "1.43% (inactive)"},
      {"smiles": "O=C(N/N=C/c1ccc[nH]1)c1cc2ccccc2o1", "activity change, negative = cytotoxic": "13.1% (inactive)"},
      {"smiles": "N#Cc1ccccc1OCC(=O)N/N=C/c1ccc[nH]1", "activity change, negative = cytotoxic": "-7.45% (inactive)"},
      {"smiles": "O=C(COc1ccc(Cl)cc1)N/N=C/c1ccc[nH]1", "activity change, negative = cytotoxic": "10.5% (inactive)"},
      {"smiles": "O=C(/C=C/c1cc(Cl)ccc1Cl)NC1=NCCS1", "activity change, negative = cytotoxic": "3.58% (inactive)"},
      {"smiles": "COc1ccc(OC)c(/C=C/C(=O)NC2=NCCS2)c1", "activity change, negative = cytotoxic": "2.36% (inactive)"},
      {"smiles": "O=C(COc1ccccc1F)N/N=C/c1ccc[nH]1", "activity change, negative = cytotoxic": "1.58% (inactive)"},
      {"smiles": "O=C(COc1ccc(Cl)cc1Cl)N/N=C/c1cnc[nH]1", "activity change, negative = cytotoxic": "-6.28% (inactive)"},
      {"smiles": "O=C(N/N=C/c1ccc[nH]1)C1Cc2ccccc2O1", "note": "(configuration not stated)", "activity change, negative = cytotoxic": "-1.79% (inactive)"},
      {"smiles": "CC(C)c1ccc(/C=C/C(=O)O)cc1", "activity change, negative = cytotoxic": "16.2% (inactive)"},
      {"smiles": "COc1ccc(/C=C/C(=O)NC2=NCCS2)c(OC)c1", "activity change, negative = cytotoxic": "3.11% (inactive)"},
      {"smiles": "NNC(=O)COc1ccc(Cl)cc1Cl", "activity change, negative = cytotoxic": "-3.9% (inactive)"},
      {"smiles": "COc1ccc(/C=C/C(=O)NC2=NCCS2)c(OC)c1OC", "activity change, negative = cytotoxic": "-0.513% (inactive)"},
      {"smiles": "CC(Oc1ccc(F)cc1Cl)C(=O)N/N=C/c1ccc[nH]1", "note": "(configuration not stated)", "activity change, negative = cytotoxic": "16.8% (inactive)"},
      {"smiles": "O=C(/C=C/c1ccccc1)NC1=NCCS1", "activity change, negative = cytotoxic": "-4.89% (inactive)"},
      {"smiles": "O=C(NC1=NCCS1)c1ccc(COc2ccccc2)o1", "activity change, negative = cytotoxic": "12.9% (inactive)"}
    ]},
    {"system": "HMLE_sh_eGFP viability, CellTiter-Glo luminescence, 72 h", "assay": "viability loss of control HMLE line – cell-based, dry powder, set 2, counter-screen for breast cancer stem cell project, dose response (AID 504325)", "details": "not given", "procedure,_shortened": "as §1", "units": {"AC50": "µM"}, "values": [
      {"smiles": "CC(C)c1ccc(/C=C/C(=O)NC2=NCCS2)cc1", "AC50": 8.92},
      {"smiles": "Cc1csc(NC(=O)/C=C/c2ccc(C(C)C)cc2)n1", "AC50": 2.83},
      {"smiles": "O=C(COc1c(Cl)cc(Cl)cc1Cl)N/N=C/c1ccc[nH]1", "AC50": 27.6},
      {"smiles": "CC(C)c1ccc(/C=C/C(=O)Nc2ccccc2)cc1", "AC50": 3.28},
      {"smiles": "CC(C)(C)c1ccc2c(c1)OC(C(=O)N/N=C/c1ccc[nH]1)CO2", "note": "(configuration not stated)", "AC50": 15},
      {"smiles": "Cc1csc(NC(=O)c2ccc(COc3ccccc3)o2)n1", "AC50": 13.3},
      {"smiles": "Cc1ccc(/C=N/NC(=O)COc2ccc(Cl)cc2Cl)[nH]1", "AC50": 16.9},
      {"smiles": "Cn1cncc1/C=N/NC(=O)COc1ccc(Cl)cc1Cl", "AC50": 18.9}
    ]}
  ]
}
